This is one part of the list. Calls of active or inactive are those of the source.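 Rule for the calls: active = activation above a set limit derived from the earlier primary screen (cut at about 12% in these data); inactive = the rest.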

For 18 molecules, activation results are on record in PubChem BioAssay AID1526 (The Scripps Research Institute Molecular Screening Center, 2009).

Sequence of Mucolipin-3 (Homo sapiens) (Q8TDD5 whole entry, looked up): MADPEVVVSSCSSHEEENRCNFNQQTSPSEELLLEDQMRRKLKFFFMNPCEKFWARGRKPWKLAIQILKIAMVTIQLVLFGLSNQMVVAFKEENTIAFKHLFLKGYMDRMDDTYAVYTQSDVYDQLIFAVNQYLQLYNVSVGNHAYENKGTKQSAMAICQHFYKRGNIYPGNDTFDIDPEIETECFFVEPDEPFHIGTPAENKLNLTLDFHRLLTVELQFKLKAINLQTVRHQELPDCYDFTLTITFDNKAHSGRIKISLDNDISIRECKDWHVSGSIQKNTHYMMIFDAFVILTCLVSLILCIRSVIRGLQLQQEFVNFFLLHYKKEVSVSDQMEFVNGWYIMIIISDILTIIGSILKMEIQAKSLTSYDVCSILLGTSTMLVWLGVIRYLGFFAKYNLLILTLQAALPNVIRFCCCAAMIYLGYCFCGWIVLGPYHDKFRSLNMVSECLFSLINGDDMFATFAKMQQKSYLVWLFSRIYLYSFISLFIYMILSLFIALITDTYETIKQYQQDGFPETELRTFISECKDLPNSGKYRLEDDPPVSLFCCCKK

For the assay, the target named is Mucolipin-3 (Homo sapiens) (UniProt Q8TDD5). In words: activators of mucolipin-3 cation channel – cell-based, HEK293 TRPML3-YFP, Fluo-8 calcium, triplicate, confirmation (AID 1526). To be noted: Fluo-8 calcium fluorescence, at 3 µM, active compounds read high, 100% set by carbachol, 0% by DMSO. An outline of the steps: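 system = human TRPML3-YFP channel stably expressed in HEK293 cells | dosing = one 3 µM nominal concentration | schedule = dye loading 1 h, 37 °C, 125 s read | technique = Fluo-8 calcium dye fluorescence | read-out = percent activation from max/basal signal ratio | benchmarks = high carbachol 87 µM, low DMSO | repeats = three replicate wells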
For the molecule `CC1=CC(C)(C)N(C(=O)CSc2nnc(-c3ccccc3)o2)c2ccc(C)cc21`, the activation is 48.3% (active).
In the case of `CCOC(=O)C1=C(NC(=S)NC(=O)c2ccccc2)c2ccccc2CC1(C)C` it was 43.6% (active); in that of `COc1ccc(Cl)cc1N(CC(=O)N1CCCCC1)S(C)(=O)=O`, 71.9% (active).
Then `C=C(C)Cn1c(C)cc(C)c(S(=O)(=O)c2ccccc2C)c1=O`, with 27.8% (active); and `COc1ccc(S(=O)(=O)N2CCCC2)c(C)c1C`, with 13.6% (active).
Then `COc1ccccc1N(CC(=O)N1CCCCC1)S(=O)(=O)c1ccccc1`, with 169% (active).
With `COc1cc(/C=C(\C#N)c2nc3c(s2)CC(C)CC3)ccc1O` (stereo not drawn), the activation is 6.5% (inactive).
In the case of `c1ccc2c(C[n+]3csc4ccccc43)cccc2c1` it was 58% (active).
Consider `O=S(=O)(Nc1ccccc1N1CCOCC1)c1ccc(Cl)s1`, for which the activation is 63% (active).
In the case of `CC1CCCC(C)N1C(=O)CN1CCN(c2nc(-c3ccc(F)cc3)cs2)CC1` (stereo not drawn) it was 20.4% (active); in that of `CC1(C)CCCC2=C1CC1C(=O)N(c3ccccc3)C(=O)C1C2` (stereo not drawn), 14.2% (active).
Then `CCOc1ccc(S(=O)(=O)N2CCCCCC2)c2ccccc12`, with 129% (active); and `Cc1cccc(C)c1N1CCN(S(=O)(=O)N2CCCCC2)CC1`, with 79.3% (active); and `CCN(CC)S(=O)(=O)c1ccc2c3c(cccc13)C(=O)S2`, with 10.5% (inactive).
In the case of `COc1ccc(-c2noc(CN(C)S(=O)(=O)c3ccc(C)cc3)n2)cc1` it was 111% (active); in that of `CCN(CC)C(=O)CC1(c2ccccc2OC)CCOC(C(C)C)C1` (stereo not drawn), 14.7% (active); in that of `O=C(CC(O)(C(F)(F)F)C(F)(F)F)Nc1ccc(Cl)c(Cl)c1`, 13.9% (active).
For the molecule `COc1ccc(N(CCC#N)S(=O)(=O)c2ccc(Cl)cc2)cc1`, the activation was 9.45% (inactive).
